# Mot1-301 SUMO: yeast Mot1-301 growth rescue at high temperature, primary screen, SUMOylation pathway inhibitor project, S. cerevisiae, ATP luminescence, 38.5C. S. cerevisiae Mot1-301 growth rescue; percent above DMSO median, 100 means doubled. growth rescue, % at 18.8 µM. 320,000 compounds, 1% hits;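 active means every valid replicate shows activation above 250% relative to neutral control wells; inactive means the rest, any valid replicate at or below 250%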;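 further: OY570 slx delta 5 strain wells were the positive control but not used for scaling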
# hERG protect: hERG rescue from dofetilide block, primary screen, cell-based, CHO-hERG, FluxOR thallium flux, dofetilide IC70 | Voltage-gated inwardly rectifying potassium channel KCNH2 (Homo sapiens), Q12809 | dofetilide IC70 present | activation (rescue from dofetilide block), less the hit threshold, % at 10 µM | 310,000 compounds, 0.51% hits;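 active means activation above the mean of controls blocked by dofetilide plus 5 SD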;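 further: thallium influx through hERG after potassium depolarization seen as dye fluorescence rise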
# AI-2 QS modul: Vibrio harveyi AI-2 quorum sensing modulators, primary screen, JMH597 strain, luminescence/OD600 ratio; AID 2094, 2009; 300,000 compounds, 0.4% hits; activity change, % at 7.5 µM; Vibrio harveyi JMH597 AI-2 luminescence/OD600 ratio, 9 h; active compounds read low; strain lacks LuxN and CqsS sensors; 0 = neutral-control median; in the data active means activity change below about -75%, passing the limit was not always enough; inconclusive means no clear call, values can overlap the other calls;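 further: luminescence divided by OD600 gain over 9 h not by final OD600 alone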
# KCC2 mod: KCC2 cotransporter modulators, thallium flux, primary screen, cell-based, HEK293 KCC2, FluoZin-2 fluorescence, MLSMR; Solute carrier family 12 member 5 (Homo sapiens), Q9H2X9; KCC2 cells, thallium flux FluoZin-2 fluorescence; B-score of Tl+ flux slope (higher = more flux/activation; lower = inhibition) at 10 µM; 190,000 compounds, 2.2% hits;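 active means thallium flux slope and its plate-corrected score both differing from the plate sample mean at a set confidence after two filtering rounds, in either direction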;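 further: slope of fluorescence scaled to starting intensity during 10 to 20 s after thallium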
# KCNQ1 pot: potentiators or activators of KCNQ1 channel, primary screen, cell-based, thallium flux, high-throughput; Potassium voltage-gated channel subfamily KQT member 1 (Homo sapiens), P51787; CHO-K1 KCNQ1, thallium flux FluxOR fluorescence; active compounds read high; B-score at 10 µM; 310,000 compounds, 0.35% hits; AID 2648, 2010;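 active means fluorescence ratio B-score, a plate-corrected score, at least three library SD, with initial intensity B-score within 5 SD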
# Target sequence (P51787 whole entry, looked up): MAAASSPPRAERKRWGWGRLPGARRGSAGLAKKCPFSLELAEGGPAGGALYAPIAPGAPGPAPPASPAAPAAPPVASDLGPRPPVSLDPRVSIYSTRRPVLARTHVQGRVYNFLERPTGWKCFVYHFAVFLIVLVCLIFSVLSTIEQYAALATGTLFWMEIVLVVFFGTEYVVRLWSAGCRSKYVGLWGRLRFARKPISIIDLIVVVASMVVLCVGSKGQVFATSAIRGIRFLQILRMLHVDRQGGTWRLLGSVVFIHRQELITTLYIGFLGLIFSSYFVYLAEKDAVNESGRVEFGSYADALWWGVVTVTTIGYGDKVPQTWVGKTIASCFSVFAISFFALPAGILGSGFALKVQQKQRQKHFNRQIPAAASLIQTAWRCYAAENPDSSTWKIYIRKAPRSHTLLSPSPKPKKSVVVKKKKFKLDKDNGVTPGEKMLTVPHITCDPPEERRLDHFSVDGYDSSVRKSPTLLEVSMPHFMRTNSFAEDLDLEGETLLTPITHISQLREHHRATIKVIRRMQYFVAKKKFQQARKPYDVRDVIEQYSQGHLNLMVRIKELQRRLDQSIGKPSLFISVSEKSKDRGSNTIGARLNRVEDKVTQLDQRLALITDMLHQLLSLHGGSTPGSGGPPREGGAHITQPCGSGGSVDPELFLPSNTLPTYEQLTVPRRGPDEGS
#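 Medium – assay buffer, equal DMSO in all wells · Material – CHO-K1 cell line with stable KCNQ1 potassium channel expression · Signal – kinetic FluxOR thallium fluorescence, 10-s 1-Hz baseline, 110-s post-stimulus read · Compound – single concentration per compound, DMSO matched to controls · Schedule – 37 °C overnight plating, 90-min dark dye load, 20-min compound pretreatment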
# KCNQ1 block: inhibitors of human KCNQ1 channel, primary screen, cell-based, thallium flux, high-throughput; Potassium voltage-gated channel subfamily KQT member 1 (Homo sapiens), P51787; CHO-K1 KCNQ1, FluxOR thallium flux fluorescence; active compounds read high; 310,000 compounds, 1.3% hits; B-score at 10 µM; AID 2642, 2010;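 active means compounds whose thallium flux B-score, printed positive for inhibition, exceeds three library SD while starting fluorescence stays within three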;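 further: channel opened by potassium depolarization with thallium stimulus after 20 min compound exposure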
# KCC2 secondary: KCC2 modulators in sodium-free buffer, confirmation, cell-based, HEK293 KCC2, thallium flux, secondary assay. shares compounds with KCC2 mod. 3,700 compounds, 15% hits. FluoZin2 fluorescence; active compounds read high. AID 1713, 2009. normalised thallium flux (F/F0 slope) at 10 µM;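 active means thallium flux slope above the same plate's solvent-only control mean plus 3 SD; inconclusive means the two replicate wells disagree; inactive means no significant difference from solvent-only control wells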
# KCC2 bumet counter: thallium flux persisting under bumetanide in KCC2 cells, confirmation, counter-screen for KCC2 modulator project, cell-based, HEK293 KCC2, FluoZin2, secondary assay 3; shares compounds with KCC2 mod; HEK293-KCC2 + bumetanide/ouabain; active compounds read high; normalized thallium flux at 10 µM; 3,700 compounds, 49% hits;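 active means thallium entry rate above the same plate's blocked-transporter control wells by more than 3 SD; inconclusive means the two repeat wells disagree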;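 further: raw slope of fluorescence over initial fluorescence between 10 and 20 s after thallium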
# KCC2 secondary2: KCC2 modulators without ouabain present, confirmation, cell-based, HEK293 KCC2, thallium flux, FluoZin2, secondary assay 2; shares compounds with KCC2 mod; thallium flux FluoZin2 fluorescence; actives lie on both sides; F/F0 rise rate, 10–20 s post-thallium; normalized thallium flux at 10 µM; 3,700 compounds, 23% hits;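 active means thallium flux slope more than 3 SD above or below the plate's solvent-only control mean, mostly below; inconclusive means the two repeat wells disagreed; inactive means no significant shift from solvent-only controls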;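 further: raw slope with 0.1% DMSO as baseline and bumetanide as block control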
# HEK293 Tl flux: thallium flux modulation in parental HEK cells, confirmation, counter-screen for KCC2 modulator project, cell-based, counterscreen 1 | 3,700 compounds, 46% hits | shares compounds with KCC2 mod | thallium flux rate (normalised fluorescence) at 10 µM | HEK293 parental cells, thallium flux FluoZin2, ouabain; baseline-ratio fluorescence slope, 10–20 s after thallium | AID 1716, 2009;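 active means thallium flux rate significantly above the same plate's solvent-only control wells, beyond their mean plus 3 SD; inconclusive means the two replicate wells gave conflicting results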
# KCC2 retest ouab: KCC2 inhibitors and activators, ouabain retest, confirmation, HEK-KCC2 cells; HEK293-KCC2, thallium flux FluoZin2 fluorescence; bidirectional: low = inhibitor, high = activator; 3,700 compounds, 48% hits; shares compounds with KCC2 mod; raw Tl+ flux slope (below DMSO = inhibition, above = activation) at 10 µM;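 active means thallium flux slope beyond 3 SD from same-plate DMSO control mean in most replicates, usually higher, sometimes lower; inconclusive means repeat tests gave conflicting results; inactive means no significant difference from controls in most replicates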;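 further: slope of initial-normalized fluorescence between seconds 10 and 20 after thallium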
# HEK counter2: native HEK Tl+ uptake effects, second counter-screen – HEK cells, counterscreen 2, counter-screen for KCC2 modulator project, confirmation; shares compounds with KCC2 mod; HEK293 parental, thallium flux FluoZin-2 fluorescence slope; thallium flux slope at 10 µM; 3,700 compounds, 33% hits;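 active means thallium flux slope above the same plate's solvent-control mean plus 3 SD in both duplicate wells; inconclusive means duplicate wells that disagreed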;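 further: run without ouabain in cells lacking the KCC2 cotransporter; slope of fluorescence scaled to its starting value between 10 and 20 s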
# Starred values were filed as active, the others as inactive; i = inactive; u = inconclusive; x = no result shown. This is a sample that favours compounds with a hit; in the whole collection about 4.2% have one here.
SMILES,Mot1-301 SUMO,hERG protect,AI-2 QS modul,KCC2 mod,KCNQ1 pot,KCNQ1 block,KCC2 secondary,KCC2 bumet counter,KCC2 secondary2,HEK293 Tl flux,KCC2 retest ouab,HEK counter2
Cc1nnc(SCC(=O)NNC(=O)c2ccco2)n1-c1cccc(Cl)c1,-7,-3,16,-3.6*,i,i,0.0094,u,0.03,0.008,0.065,u
Cc1cccc(-c2n[nH]c(=S)n2/N=C/c2ccc(C)s2)c1,1,-4,15,13*,i,i,0.011,0.031*,0.033,0.016*,0.028,0.012*
Cc1cc(NC(=O)c2ccc(Br)o2)ccc1NC(=O)c1ccco1,-16,-7,-15,x,i,i,x,x,x,x,x,x
Cc1nonc1C1CCCN1C(=O)c1cc(COc2ccc(F)cc2Cl)on1 (configuration not stated),-25,-2,23,x,i,i,0.016,0.004,0.024*,u,0.013,0.0099
COc1cc(O)oc1C=Nc1ccc(C(F)(F)F)cc1,22,-3,16,-0.43,i,i,x,x,x,x,x,x
O=C(NC(=S)Nc1ccccn1)c1cccc([N+](=O)[O-])c1,3,-11,2,8*,i,i,u,0.042*,0.035,0.014*,0.026,0.013*
COC(=O)C(=O)C/C(=N/Nc1ncnc2ccccc12)c1ccc(Cl)cc1,-1,-5,17,x,i,i,x,x,x,x,x,x
O=S1(=O)CCN2C(=N1)Sc1c2ccc2c1CCCC2,-7,-8,12,7.7*,i,i,0.0098,0.0053,0.033,0.0072,0.022,0.01
CCn1nc(C)c(NC(=O)c2cnn3c(C(F)F)cc(-c4ccccc4)nc23)c1C,x,-13,-2,-1.4,i,i,x,x,x,x,x,x
CCC(=O)c1cc(F)c(N2CCN(C(=O)Cc3ccccc3)CC2)cc1C,28,-15,21,-2.9*,i,i,0.0074,0.0053,0.033,0.0074,0.018*,u
Cc1scc(C(=O)N/N=C/c2ccc(Cl)s2)c1C,1,-10,16,39*,i,i,u,0.053*,0.043*,0.078*,0.086*,0.024*
Cc1noc(C)c1C(=O)NCCCc1ccccc1,-7,-5,8,-1.2,i,i,x,x,x,x,x,x
CCOC(=O)C1CCN(C(=O)c2cc(C(C)(C)C)nn2Cc2ccccc2)CC1,5,-11,22,-0.12,i,i,x,x,x,x,x,x
CCOC(=O)N1CCN(C(=S)NC(=O)c2ccnn2C)CC1,-24,-4,23,-0.49,i,i,x,x,x,x,x,x
S=c1[nH]c2ccccc2n2cccc12,54,2,10,22*,i,i,0.017*,0.087*,u,0.028*,0.048*,0.018*
Nc1c(C(=O)O)sc2nc(-c3ccccc3)cc(-c3ccc(F)cc3)c12,-1,-15,27,-5.4*,i,i,0.0089,0.012*,0.028,0.0069,0.012*,0.01
O=C(Nc1ccc(Br)cn1)c1ccc(Br)s1,96,-4,6,x,i,i,x,x,x,x,x,x
O=C1CC(c2nc3ccccc3[nH]2)CN1Cc1ccccc1 (configuration not stated),3,-9,21,-3.4*,i,i,0.012*,u,0.03,0.0082,0.021,0.011
CCCCn1c(-c2csc(CC)c2)n[nH]c1=S,-1,-8,31,14*,i,i,0.012*,0.054*,0.034,0.022*,0.044*,0.012*
COc1c(N2CCNC(C)C2)c(F)cc2c(=O)c(C(=O)O)cn(C3CC3)c12 (configuration not stated),-24,-9,27,x,i,i,x,x,x,x,x,x
CCOc1ccc(OCc2ccc(C(=O)Nc3cccnc3)o2)cc1,-1,-3,16,0.31,i,i,x,x,x,x,x,x
C/C(=N\NC(=S)NCCc1ccccc1)c1ccc(Cl)cc1,-4,0,3,6.2*,i,i,0.0061,0.014*,0.03,0.014*,0.023,u
CCOc1ccc(NC(=O)Nc2c(C)n(C)n(-c3ccccc3)c2=O)cc1,4,-12,22,x,i,i,x,x,x,x,x,x
